Results reported in ChEMBL document CHEMBL1132122, “Synthesis and antimalarial activity of 11 dispiro-1,2,4,5-tetraoxane analogues of WR 148999. 7,8,15,16-Tetraoxadispiro[5.2.5.2]hexadecanes substituted at the 1 and 10 positions with unsaturated and polar functional groups” (J Med Chem, 1999).
pIC50: −log10 of the molar value.

Tests used:
[1] = system: Mus musculus; test: In vivo evaluation for antimalarial activity against Plasmodium berghei in terms of survival days when administered subcutaneously in mice (Mus musculus); format: functional
In short: (§1)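 P. berghei ANKA infection in Moro SPF mice, groups of three. Treatment was one 100 mg/kg dose on day 1 post-infection, dissolved or suspended in 3% ethanol plus 7% Tween 80, given orally or subcutaneously. Read-out is mean survival time in days, compared with an untreated control group.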

[2] = system: Mus musculus; test: In vivo evaluation for antimalarial activity against Plasmodium berghei in percentage when administered orally in mice (Mus musculus); format: functional; parameters: concentration or dose not given beside the values
In short: (§2)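 Moro SPF mice infected with P. berghei ANKA, three per group. A single 100 mg/kg dose in 3% ethanol/7% Tween 80 (solution or suspension) was given on day 1 post-infection, po or sc. Activity is percent reduction of parasitemia on day 3 post-infection versus untreated controls.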

[3] = system: Plasmodium falciparum; test: In vitro antimalarial activity against chloroquine-resistant Plasmodium falciparum K1; format: functional, organism-based
In short: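 Tritiated hypoxanthine uptake assay (modified Desjardins method) on P. falciparum asexual cultures, run on chloroquine-resistant K1 and drug-sensitive NF54 strains.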

[4] = system: Mus musculus; test: In vivo evaluation for antimalarial activity against Plasmodium berghei in percentage when administered subcutaneously in mice (Mus musculus); format: functional; parameters: concentration or dose not given beside the values; in short: as §2
[5] = system: Plasmodium falciparum; test: In vitro antimalarial activity against drug-sensitive Plasmodium falciparum NF54
[6] = system: Mus musculus; test: In vivo evaluation for antimalarial activity against Plasmodium berghei in terms of survival days when administered orally in mice (Mus musculus); format: functional; in short: as §1

Row | SMILES | Survival [1] | Activity [2] | pIC50 [3] | Activity [4] | pIC50 [5] | Survival [6]
1 | COC[C@H]1CCCCC12OOC1(CCCC[C@H]1COC)OO2 (some centres not stated) | 24.7 days | 18% | 7.82 | 100% | 7.80 | 
2 | CCOC(=O)C[C@H]1CCCCC12OOC1(CCCC[C@H]1CC(=O)OCC)OO2 (some centres not stated) |  | 0% | 8.21 | 0% | 8.19 | 
3 | O=C(O)CC[C@H]1CCCCC12OOC1(CCCC[C@H]1CCC(=O)O)OO2 (some centres not stated) |  |  | < 6.70 |  | < 6.70 | 
4 | OC[C@@H]1CCCCC12OOC1(CCCC[C@@H]1CO)OO2 (some centres not stated) |  |  | < 6.70 |  | < 6.70 | 
5 | CCOC(=O)CC[C@H]1CCCCC12OOC1(CCCC[C@H]1CCC(=O)OCC)OO2 (some centres not stated) |  | 0% | 7.85 | 0% | 7.80 | 
6 | O=C(O)C[C@H]1CCCCC12OOC1(CCCC[C@H]1CC(=O)O)OO2 (some centres not stated) |  |  | < 6.70 |  | < 6.70 | 
7 | c1ccc(COC[C@H]2CCCCC23OOC2(CCCC[C@H]2COCc2ccccc2)OO3)cc1 (some centres not stated) |  | 0% | 7.74 | 0% | 7.59 | 
8 | O=C(OC[C@H]1CCCCC12OOC1(CCCC[C@H]1COC(=O)c1ccccc1)OO2)c1ccccc1 (some centres not stated) |  |  | < 6.70 |  | < 6.70 | 
9 | c1ccc(C[C@H]2CCCCC23OOC2(CCCC[C@H]2Cc2ccccc2)OO3)cc1 (some centres not stated) |  |  | < 6.70 |  | < 6.70 | 
10 | C#CC[C@@H]1CCCCC12OOC1(CCCC[C@@H]1CC#C)OO2 (some centres not stated) |  | 0% | 7.89 | 9% | 7.89 | 
11 | C=CC[C@@H]1CCCCC12OOC1(CCCC[C@@H]1CC=C)OO2 (some centres not stated) |  | 93% | 7.72 | 15% | 7.64 | 7 days
12 | C[C@@H]1CC[C@H]2[C@@H](C)C(=O)O[C@@H]3O[C@@]4(C)CC[C@@H]1[C@]32OO4 [ARTEMISININ] | 14 days | 98% |  | 100% | 7.92 | 7.3 days
13 | C[C@@H]1CCCCC12OOC1(CCCC[C@@H]1C)OO2 (some centres not stated) [WR-148999] | 27.7 days | 99.7% | 7.55 | 100% | 7.41 | 7.7 days
